# Measured values as given in ChEMBL document CHEMBL1938356, “Structure-activity relationship of salicylic acid derivatives on inhibition of TNF-α dependent NFκB activity: Implication on anti-inflammatory effect of N-(5-chlorosalicyloyl)phenethylamine against experimental colitis” (Eur J Med Chem, 2012).
# Active and inactive are the calls of the source. The calls are words filed in the database; no cut-off is given here.
# What was measured:
# [1] = (§1) Inhibition of TNF-alpha-induced NF-kappaB activation in human HCT116 cells after 6 hrs by luciferase reporter gene assay; format: cell-based; details: HCT-116, 6 h
# In short: (§2)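 HCT116 cells at 50-60% confluence were cotransfected (Fugene) with an NFκB-dependent firefly luciferase plasmid and CMV Renilla plasmid (4 ng). After 24 h, cells received TNF-α (1 ng/ml) plus compound for 6 h, then were lysed. Dual-luciferase read-out, firefly normalized to Renilla. IC50 came from varied concentrations.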
# HCT-116 [2] = experiment: Inhibition of TNF-alpha-induced NF-kappaB activation in human HCT116 cells at 1 mM after 6 hrs by luciferase reporter gene assay; format: cell-based; in short: as §2
# RAW264.7 [3] = experiment: Inhibition of NF-kappaB-mediated iNOS protein expression in LPS-stimulated mouse RAW264.7 cells at 1 to 4 mM by Western blot analysis; format: cell-based
# In short: (§3)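 RAW264.7 cells in DMEM with 10% FBS were pretreated with a range of drug concentrations and stimulated with LPS. iNOS was immunoblotted in whole-cell lysates (30-40 µg), α-tubulin served as loading control, in duplicate.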
# HCT-116 [4] = experiment: as §1; format: cell-based; in short: as §2
# RAW264.7 [5] = experiment: Inhibition of NF-kappaB-mediated iNOS protein expression in LPS-stimulated mouse RAW264.7 cells at 0.1 mM by Western blot analysis; format: cell-based
# In short: (§4)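 RAW264.7 cells grown in DMEM with 10% FBS were pretreated 1 h with drug, then stimulated with LPS (1 ng/ml) for 6 h. iNOS was immunoblotted in whole-cell lysates (30-40 µg) with a polyclonal antibody, α-tubulin served as loading control, in duplicate.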
# RAW264.7 [6] = experiment: Inhibition of NF-kappaB-mediated iNOS protein expression in LPS-stimulated mouse RAW264.7 cells at 0.5 to 2 mM by Western blot analysis; format: cell-based; in short: as §3
# RAW264.7 [7] = details: Mus musculus, 2 to 4 mM
# RAW264.7 [8] = details: Mus musculus, 5 mM
# RAW264.7 [9] = experiment: Inhibition of NF-kappaB-mediated iNOS protein expression in LPS-stimulated mouse RAW264.7 cells at 0.25 mM by Western blot analysis; format: cell-based; in short: as §4
# Rattus norvegicus [10] = experiment: Antiinflammatory activity against trinitrobenzenesulfonic acid-induced colitis in rat assessed as decrease in CINC2 protein expression at 30 mM administered rectally QD for 6 days; format: functional, organism-based
# Rattus norvegicus [11] = experiment: Antiinflammatory activity against trinitrobenzenesulfonic acid-induced colitis in rat assessed as decrease in myeloperoxidase activity at 30 mM administered rectally QD for 6 days; format: functional, organism-based
# In short: (§5)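 TNBS colitis in rats: after a 24 h fast with free access to water and light ether anaesthesia, TNBS (15 mg/0.3 ml/rat in 50% aqueous ethanol) was instilled through a rectal cannula whose tip sat 8 cm proximal to the anus. From day 3, drug in PBS (500 µL; 100 or 300 µM, or sodium 5-aminosalicylate 30 mM) was given rectally once daily for 6 days, then rats were sacrificed.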
# Rattus norvegicus [12] = experiment: Antiinflammatory activity against trinitrobenzenesulfonic acid-induced colitis in rat assessed as healing of damaged colon at 30 mM administered rectally QD for 6 days; format: functional, organism-based; in short: as §5
# Rattus norvegicus [13] = experiment: Antiinflammatory activity against trinitrobenzenesulfonic acid-induced colitis in rat assessed as decrease in COX2 protein at 30 mM administered rectally QD for 6 days; format: functional, organism-based; in short: as §5
# Rattus norvegicus [14] = experiment: Antiinflammatory activity against trinitrobenzenesulfonic acid-induced colitis in rat assessed as decrease in myeloperoxidase activity at 100 uM administered rectally QD for 6 days; format: functional; set-up: scale not given: the % may be the effect or the level left; in short: as §5
# Rattus norvegicus [15] = experiment: Antiinflammatory activity against trinitrobenzenesulfonic acid-induced colitis in rat assessed as decrease in CINC2 protein expression administered rectally QD for 6 days; format: functional, organism-based
# Rattus norvegicus [16] = experiment: Antiinflammatory activity against trinitrobenzenesulfonic acid-induced colitis in rat assessed as decrease in CINC-3 protein at 300 uM administered rectally QD for 6 days; format: functional, organism-based; in short: as §5
# Rattus norvegicus [17] = experiment: Antiinflammatory activity against trinitrobenzenesulfonic acid-induced colitis in rat assessed as decrease in COX2 protein at 300 uM administered rectally QD for 6 days; format: functional, organism-based; in short: as §5
# Rattus norvegicus [18] = experiment: Antiinflammatory activity against trinitrobenzenesulfonic acid-induced colitis in rat assessed as healing of damaged colon at 300 uM administered rectally QD for 6 days; format: functional, organism-based; in short: as §5
# Rattus norvegicus [19] = experiment: Antiinflammatory activity against trinitrobenzenesulfonic acid-induced colitis in rat assessed as decrease in myeloperoxidase activity at 300 uM administered rectally QD for 6 days; format: functional; set-up: scale not given: the % may be the effect or the level left; in short: as §5
# Rattus norvegicus [20] = experiment: Antiinflammatory activity against trinitrobenzenesulfonic acid-induced colitis in rat assessed as decrease in COX2 protein administered rectally QD for 6 days; format: functional, organism-based; in short: as §5
# Rattus norvegicus [21] = experiment: Antiinflammatory activity against trinitrobenzenesulfonic acid-induced colitis in rat assessed as healing of damaged colon administered rectally QD for 6 days; format: functional, organism-based; in short: as §5
structure (smiles),measurement,setting,value
CN1CCN(C(=O)c2cc(Cl)ccc2O)CC1,IC50,[1],> 250 µM
O=C(O)c1cc(-c2ccc(F)cc2F)ccc1O,inhibition,HCT-116 [2],Active
O=C(O)c1cc(Cl)ccc1O,inhibition,HCT-116 [2],Active
same,inhibition,RAW264.7 [3],Active
NC(=O)c1ccccc1O,inhibition,HCT-116 [2],Active
same,inhibition,RAW264.7 [3],Active
COC(=O)c1ccccc1O,inhibition,HCT-116 [2],Active
O=C(c1cc(Cl)ccc1O)N1CCCCC1,IC50,[1],> 250 µM
O=C(NCc1ccccc1)c1cc(Cl)ccc1O,IC50,[1],105 µM
O=C(NCCCc1ccccc1)c1cc(Cl)ccc1O,IC50,[1],17 µM
same,inhibition,HCT-116 [4],Dose-dependent effect
same,inhibition,RAW264.7 [5],Active
CN(C)C(=O)c1cc(Cl)ccc1O,IC50,[1],> 250 µM
CC(=O)Oc1ccccc1C(=O)O,inhibition,HCT-116 [2],Active
O=C(c1cc(Cl)ccc1O)N1CCNCC1,IC50,[1],> 250 µM
NC(=O)c1cc(Cl)ccc1O,inhibition,RAW264.7 [6],Active
O=C(O)c1ccccc1O,inhibition,RAW264.7 [7],Active
same,inhibition,HCT-116 [2],Active
same,inhibition,RAW264.7 [8],Active
O=C(NCCc1ccc(O)cc1)c1cc(Cl)ccc1O,IC50,[1],91 µM
same,inhibition,HCT-116 [4],Dose-dependent effect
same,inhibition,RAW264.7 [9],Active
CNC(=O)c1cc(Cl)ccc1O,IC50,[1],> 250 µM
Nc1ccc(O)c(C(=O)O)c1,Activity,Rattus norvegicus [10],Active
same,inhibition,HCT-116 [2],Active
same,Activity,Rattus norvegicus [11],Active
same,Activity,Rattus norvegicus [12],Active
same,Activity,Rattus norvegicus [13],Active
O=C(NCCc1ccccc1)c1cc(Cl)ccc1O,Activity,Rattus norvegicus [14],60%
same,Activity,Rattus norvegicus [15],Dose-dependent effect
same,Activity,Rattus norvegicus [16],Active
same,IC50,[1],15 µM
same,inhibition,HCT-116 [4],Dose-dependent effect
same,Activity,Rattus norvegicus [17],Active
same,Activity,Rattus norvegicus [18],Active
same,inhibition,RAW264.7 [5],Active
same,Activity,Rattus norvegicus [19],35%
same,Activity,Rattus norvegicus [20],Dose-dependent effect
same,Activity,Rattus norvegicus [21],Dose-dependent effect
O=C(c1cc(Cl)ccc1O)N1CCOCC1,IC50,[1],> 250 µM
O=C(c1cc(Cl)ccc1O)N1CCN(c2ccccc2)CC1,IC50,[1],> 250 µM
CCCCCCNC(=O)c1cc(Cl)ccc1O,IC50,[1],95 µM
O=C(O)c1cc([N+](=O)[O-])ccc1O,inhibition,HCT-116 [2],Active
